# Measurements of several laboratories.
# CDK18 with cyclin Y: Cyclin-dependent kinase 18, with cyclin Y (CDK18, Homo sapiens, UniProt Q07002)
# CDK18: Cyclin-dependent kinase 18 (CDK18, Homo sapiens, UniProt Q07002)
Compound,target,read-out,mode,method,concentration,quantity,value
COc1ccc2oc(-c3ccc4nc(N)oc4c3)c/c(=N\c3ccccc3NC(=O)CCN)c2c1,CDK18 with cyclin Y,binding,,,1 µM,remaining binding,108%
COc1ccc2[nH]c3c4[nH]c5ccc(OC)cc5c4c4c(c3c2c1)C(=O)NC4=O,CDK18,binding,,,1 µM,remaining binding,80%
C1=C/COCc2cc(ccc2OCCN2CCCC2)Nc2nccc(n2)-c2cccc(c2)COC/1,CDK18,binding,,,0.1 µM,remaining binding,92%
CC(C)S(=O)(=O)c1ccc2nccc(Nc3ccc4sc(C5CCCC5)nc4c3)c2c1,CDK18 with cyclin Y,enzyme activity,inhibitor,,1 µM,activity vs control,104%
C=CC(=O)N1CCC([C@@H]2CCNc3c(C(N)=O)c(-c4ccc(Oc5ccccc5)cc4)nn32)CC1,CDK18,enzyme activity,inhibitor,,1 µM,inhibition,9%
Cc1ccc(NC(=O)c2ccnc(C(F)(F)F)c2)cc1-c1cc(OCCO)nc(N2CCOCC2)c1,CDK18,binding,,,1 µM,remaining binding,100%
C=CC(=O)N1CCC[C@@H](n2nc(-c3ccc(Oc4ccccc4)cc3)c3c(N)ncnc32)C1,CDK18,enzyme activity,inhibitor,,1 µM,inhibition,3%
CCCCC(=O)Nc1ccc(-c2ccc3ncn(CCC)c(=O)c3c2)cn1,CDK18,binding,,competition with immobilised ligand,0.5 µM,remaining binding,100%
